Activity calls are given as the source filed them. How the calls were made is not given here.
Columns and labels:
[1] = tested on: Salmonella typhimurium; assay: Antimicrobial activity against Salmonella Typhimurium ATCC 14028 assessed as inhibition of biofilm formation after 24 hrs by spectrophotometry; format: functional, organism-based, Salmonella enterica subsp. enterica serovar Typhimurium; conditions: for IC50: Salmonella enterica, ATCC 14028, 24 h
How it was run: (§1)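 Static peg-lid biofilm prevention assay. Twofold serial dilutions in TSB diluted 1/20, 2–3 repeats per compound. Overnight S. Typhimurium ATCC14028 (LB-grown) or P. aeruginosa PA14 (TSB-grown) cultures were diluted 1:100, giving ~10^6 cells/well, then incubated 24 h at 25 °C without shaking. Pegs were PBS-washed, stained 30 min with 0.1% crystal violet, extracted with 30% acetic acid and read at OD570. IC50 was fitted from the concentration gradient.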

[2] = tested on: Pseudomonas aeruginosa; assay: Antimicrobial activity against Pseudomonas aeruginosa PA14 assessed as inhibition of biofilm formation after 24 hrs by spectrophotometry; format: functional, organism-based; conditions: PA14, 24 h; how it was run: as §1
[3] = tested on: Salmonella typhimurium; assay: Antimicrobial activity against Salmonella Typhimurium ATCC 14028 assessed as inhibition of planktonic cell growth at IC50 after 24 hrs by […]; format: functional, organism-based; conditions: Salmonella enterica subsp. enterica serovar Typhimurium
How it was run: (§2)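 Planktonic growth was followed by Bioscreen growth curves, not by crystal violet. Overnight cultures were diluted 1:200 in TSB 1/20 and received compound serially diluted in DMSO or EtOH, in triplicate, with solvent controls. Plates were shaken at 25 °C for at least 24 h, reading A600 every 15 min.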

[4] = tested on: Pseudomonas aeruginosa; assay: Antimicrobial activity against Pseudomonas aeruginosa PA14 assessed as inhibition of planktonic cell growth at IC50 after 24 hrs by […]; format: functional, organism-based; how it was run: as §2

| Structure (SMILES) | IC50 [1] [µM] | IC50 [2] [µM] | growth inhibition (GI) [3] | growth inhibition (GI) [4] | inhibition (INH) [1] [%] |
| --- | --- | --- | --- | --- | --- |
| CCCCCCCCCCCCCN1c2nccc[n+]2C[C@@]1(O)c1ccc(Cl)cc1 | 316 | > 800 | – | – | – |
| CCCCCCCCCCN1c2nccc[n+]2C[C@@]1(O)c1ccc([N+](=O)[O-])cc1 | 9.9 | 22.3 | Active | Active | – |
| CCCCCCCCCN1c2nccc[n+]2C[C@@]1(O)c1ccc(Cl)cc1 | 18.3 | 20.2 | Active | Active | – |
| CCCCN1c2nccc[n+]2C[C@@]1(O)c1ccc(Br)cc1 | 90.1 | – | – | – | – |
| CCCCCCCCN1c2nccc[n+]2C[C@@]1(O)c1ccc(S(C)(=O)=O)cc1 | 60.3 | 99.9 | – | – | – |
| CCCCCCCCN1c2nccc[n+]2C[C@@]1(O)c1ccc(Cl)cc1 | 7 | 15.7 | Active | Active | – |
| CCCCCCN1c2nccc[n+]2C[C@@]1(O)c1ccccc1 | 102 | 406 | – | – | – |
| CCCCCCCCCCCCCCN1c2nccc[n+]2C[C@@]1(O)c1ccc(Cl)cc1 | > 800 | > 800 | – | – | – |
| CCCCCCCCN1c2nccc[n+]2C[C@@]1(O)c1ccc(F)cc1 | 7.6 | – | – | – | – |
| CC(C)CN1c2nccc[n+]2C[C@@]1(O)c1ccccc1 | 131 | 289 | – | – | – |
| CCN1c2nccc[n+]2C[C@@]1(O)c1ccc([N+](=O)[O-])cc1 | 579 | > 800 | – | – | – |
| O[C@@]1(c2ccc(Cl)cc2)C[n+]2cccnc2N1C1CCC1 | 121 | 372 | – | – | – |
| CCCCN1c2nccc[n+]2C[C@@]1(O)c1ccc(OC)cc1 | 314 | – | – | – | – |
| CCCCCCCCCCN1c2nccc[n+]2C[C@@]1(O)c1ccc(Cl)c(Cl)c1 | 32.4 | – | – | – | – |
| CCCCCCN1c2nccc[n+]2C[C@@]1(O)c1ccc(Cl)cc1 | 13.7 | 79.8 | – | – | – |
| CCCCCCCCN1c2nccc[n+]2C[C@@]1(O)c1ccc(OC)cc1 | 10.5 | – | – | – | – |
| CN1c2nccc[n+]2C[C@@]1(O)c1ccc([N+](=O)[O-])cc1 | 698 | > 400 | – | – | – |
| CCCCCCCCNc1ncc(-c2ccc(OC)cc2)[nH]1 | 400 | > 800 | – | – | 50 |
| Fc1ccc(-c2cnc(NCc3ccc4c(c3)OCO4)[nH]2)cc1 | 66.6 | 456 | inactive | – | – |
| CCNc1ncc(-c2ccc([N+](=O)[O-])cc2)[nH]1 | 171 | 104 | – | – | – |
| CCCCCCCCCNc1ncc(-c2ccc(Cl)cc2)[nH]1 | > 800 | – | – | – | – |
| COc1cccc(CNc2ncc(-c3ccc(Cl)c(Cl)c3)[nH]2)c1 | > 800 | > 800 | – | – | – |
| CN1c2nccc[n+]2C[C@@]1(O)c1cccc([N+](=O)[O-])c1 | 564 | – | – | – | – |
| CN1c2nccc[n+]2C[C@@]1(O)c1ccccc1 | > 800 | > 400 | – | – | – |
| CCCCCCN1c2nccc[n+]2C[C@@]1(O)c1ccc([N+](=O)[O-])cc1 | 54.7 | 12.4 | Active | Active | – |
| CNc1ncc(-c2ccc(F)c(F)c2)[nH]1 | 602 | – | – | – | – |

| Structure (SMILES) | IC50 [1] [µM] | IC50 [2] [µM] | growth inhibition (GI) [3] | growth inhibition (GI) [4] | inhibition (INH) [1] [%] |
| --- | --- | --- | --- | --- | --- |
| CCCCN1c2nccc[n+]2C[C@@]1(O)c1ccc(F)cc1 | 163 | – | – | – | – |
| CCCCCCCCCCCCN1c2nccc[n+]2C[C@@]1(O)c1ccc(Cl)cc1 | 122 | > 800 | – | – | – |
| CCCCN1c2nccc[n+]2C[C@@]1(O)c1ccc([N+](=O)[O-])cc1 | 293 | 145 | – | – | – |
| O[C@@]1(c2ccc3c(c2)OCO3)C[n+]2cccnc2N1Cc1ccc2c(c1)OCO2 | 53.7 | – | inactive | – | – |
| CCCCCCCCNc1ncc(-c2cccc3ccccc23)[nH]1 | 238 | > 800 | – | – | 50 |
| O[C@@]1(c2ccc(Cl)cc2)C[n+]2cccnc2N1C1CC1 | 82.7 | 179 | – | – | – |
| CCCCCCCCN1c2nccc[n+]2C[C@@]1(O)c1ccccc1 | 9.8 | 14.4 | Active | Active | – |
| CCCCCCCCNc1ncc(-c2ccc(F)cc2)[nH]1 | > 400 | 3.1 | – | – | – |
| O[C@@]1(c2ccccc2)C[n+]2cccnc2N1C1CCC1 | 493 | > 400 | – | – | – |
| CCCCCCCCNc1ncc(-c2ccc(Cl)cc2)[nH]1 | > 400 | 1.6 | – | – | – |
| CCCCCCCCN1c2nccc[n+]2C[C@@]1(O)c1cccc2ccccc12 | 14.7 | 15.1 | – | – | – |
| CN1c2nccc[n+]2C[C@@]1(O)c1ccc(F)cc1 | 1820 | – | – | – | – |
| O=[N+]([O-])c1ccc([C@]2(O)C[n+]3cccnc3N2C2CC2)cc1 | 125 | 20.4 | – | – | – |
| O[C@@]1(c2ccc(Cl)cc2)C[n+]2cccnc2N1C1CCCCCCCCCCC1 | 5.6 | 6.8 | Active | Active | – |
| c1ccc2c(-c3cnc(NCc4ccc5c(c4)OCO5)[nH]3)cccc2c1 | – | 10.5 | – | – | – |
| Clc1ccc(-c2cnc(NC3CCCCC3)[nH]2)cc1 | > 800 | 25 | – | – | – |
| CC(C)N1c2nccc[n+]2C[C@@]1(O)c1ccccc1 | 540 | > 400 | – | – | – |
| CC(C)Nc1ncc(-c2ccccc2)[nH]1 | > 800 | 261 | – | – | – |
| CCCCCCCCCN1c2nccc[n+]2C[C@@]1(O)c1ccccc1 | 8.3 | 26.8 | Active | Active | – |
| CCCCCCCCN1c2nccc[n+]2C[C@@]1(O)c1ccc([N+](=O)[O-])cc1 | 6.6 | 12.1 | Active | Active | – |
| O[C@@]1(c2ccccc2)C[n+]2cccnc2N1Cc1ccccc1 | 212 | – | – | – | – |
| CCCCCCCN1c2nccc[n+]2C[C@@]1(O)c1ccc(Cl)cc1 | 6.7 | 36.9 | – | – | – |
| COc1ccc(CN2c3nccc[n+]3C[C@@]2(O)c2ccc(Br)cc2)cc1 | 110 | – | – | – | – |
| CCCCCCCCNc1ncc(-c2ccc(Br)cc2)[nH]1 | 1.9 | > 800 | – | – | – |
| COc1cccc(CNc2ncc(-c3ccc(-c4ccc(-c5ccccc5)cc4)cc3)[nH]2)c1 | > 800 | > 800 | – | – | – |
| CCCCCCCCN1c2nccc[n+]2C[C@@]1(O)c1ccc(Cl)c(Cl)c1 | 7.1 | – | – | – | – |

| Structure (SMILES) | IC50 [1] [µM] | IC50 [2] [µM] | growth inhibition (GI) [3] | growth inhibition (GI) [4] | inhibition (INH) [1] [%] |
| --- | --- | --- | --- | --- | --- |
| CCCCCCCCN1c2nccc[n+]2C[C@@]1(O)c1ccc(SC)cc1 | 13.2 | 36.5 | – | – | – |
| CCCCCCCCN1c2nccc[n+]2C[C@@]1(O)c1ccc(-c2ccc(-c3ccccc3)cc2)cc1 | 52.8 | 336 | – | – | – |
| O=[N+]([O-])c1ccc([C@]2(O)C[n+]3cccnc3N2C23CC4CC(CC(C4)C2)C3)cc1 | 8.8 | 14.4 | – | – | – |
| CCCCCCCCCCN1c2nccc[n+]2C[C@@]1(O)c1ccc(F)cc1 | 20 | – | – | – | – |
| CCCCNc1ncc(-c2ccc([N+](=O)[O-])cc2)[nH]1 | 702 | > 800 | – | – | – |
| O=[N+]([O-])c1ccc([C@]2(O)C[n+]3cccnc3N2Cc2ccccc2)cc1 | 174 | – | – | – | – |
| COc1ccc(CNc2ncc(-c3ccc([N+](=O)[O-])cc3)[nH]2)cc1 | > 800 | > 800 | – | – | – |
| O[C@@]1(c2ccccc2)C[n+]2cccnc2N1C1CCCCCC1 | 84.2 | 191 | inactive | inactive | – |
| CC(C)(C)N1c2nccc[n+]2C[C@@]1(O)c1ccc([N+](=O)[O-])cc1 | 211 | 41.5 | – | – | – |
| CNc1ncc(-c2ccc(O)cc2)[nH]1 | 160 | – | – | – | – |
| CCCCN1c2nccc[n+]2C[C@@]1(O)c1ccccc1 | 410 | > 400 | – | – | – |
| CCCCCCNc1ncc(-c2ccc(F)cc2)[nH]1 | > 400 | 12.5 | – | – | – |
| O=[N+]([O-])c1ccc([C@]2(O)C[n+]3cccnc3N2C2CCCCCCCCCCC2)cc1 | < 6.3 | 5.4 | Active | Active | – |
| CN1c2nccc[n+]2C[C@@]1(O)c1ccc(Cl)cc1 | 225 | 170 | – | – | – |
| CC(C)CN1c2nccc[n+]2C[C@@]1(O)c1ccc([N+](=O)[O-])cc1 | 322 | 192 | – | – | – |
| CCCCCCCCCCN1c2nccc[n+]2C[C@@]1(O)c1ccc(Cl)cc1 | 51.3 | 83.3 | Active | Active | – |
| CCCCCNc1ncc(-c2ccc(Cl)cc2)[nH]1 | > 400 | 6.3 | – | – | – |
| CCCCCCCCCCN1c2nccc[n+]2C[C@@]1(O)c1ccccc1 | 15 | 29.9 | Active | Active | – |
| CCCCCCCN1c2nccc[n+]2C[C@@]1(O)c1ccccc1 | 23.4 | 25.5 | Active | Active | – |
| CCCCCCCCN1c2nccc[n+]2C[C@@]1(O)c1ccc(-c2ccc([N+](=O)[O-])cc2)cc1 | 31 | 215 | – | – | – |
| CCCCCCCCCCN1c2nccc[n+]2C[C@@]1(O)c1ccc(OC)cc1 | 18.6 | – | Active | – | – |
| CCCCCN1c2nccc[n+]2C[C@@]1(O)c1ccccc1 | 278 | 565 | – | – | – |
| CC(C)N1c2nccc[n+]2C[C@@]1(O)c1ccc([N+](=O)[O-])cc1 | 466 | 192 | – | – | – |
| CCCCCCCCNc1ncc(-c2ccc(Cl)c(Cl)c2)[nH]1 | 118 | > 800 | – | – | 50 |

Source: ChEMBL document CHEMBL1811868, “Structure-activity relationship of 2-hydroxy-2-aryl-2,3-dihydro-imidazo[1,2-a]pyrimidinium salts and 2N-substituted 4(5)-aryl-2-amino-1H-imidazoles as inhibitors of biofilm formation by Salmonella Typhimurium and Pseudomonas aeruginosa” (Bioorg Med Chem, 2011)
